Experiments:
[1] = Antiproliferative activity against human FM3 cells after 72 hrs by MTT reduction assay; type: functional, cell-based
Method in brief: (§1)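 MTT reduction assay; adherent lines left to adhere overnight, suspension lines (HL-60, K562) seeded on the day. […] Incubation was 72 h at 37°C, with MTT added for the last 4 h. OD read at 545 nm (reference 690 nm). IC50 from 100(A0-A)/A0=50; means ± SD of 3 independent experiments.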

HCT-116 = assay: Antiproliferative activity against human HCT116 cells after 72 hrs by MTT reduction assay; type: functional, cell-based; details: HCT-116, 72 h
Method in brief: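 MTT reduction assay; adherent lines left to adhere overnight, suspension lines (HL-60, K562) seeded on the day. Incubation was 72 h at 37°C, with MTT added for the last 4 h.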

HeLa = assay: Antiproliferative activity against human HeLa cells after 72 hrs by MTT reduction assay; type: functional, cell-based; method in brief: as §1
MCF7 = assay: Antiproliferative activity against human MCF7 cells after 72 hrs by MTT reduction assay; type: functional, cell-based; details: MCF7, 72 h; method in brief: as §1
SK-BR-3 = assay: Antiproliferative activity against human SKBR3 cells after 72 hrs by MTT reduction assay; type: functional, cell-based; details: SK-BR-3, 72 h; method in brief: as §1
HL-60 = assay: Antiproliferative activity against human HL60 cells after 72 hrs by MTT reduction assay; type: functional, cell-based; details: HL-60, 72 h; method in brief: as §1
K562 = assay: Antiproliferative activity against human K562 cells after 72 hrs by MTT reduction assay; type: functional, cell-based; details: K562, 72 h; method in brief: as §1
B16-F1 [2] = assay: Antiproliferative activity against mouse B16-F1 cells after 72 hrs by MTT reduction assay; type: functional, cell-based; details: B16-F1, 72 h; method in brief: as §1
PBMC [3] = assay: Induction of apoptosis in human PBMC at 2 ug/ml after 24 hrs by propidium iodide staining-based flow cytometric method; type: cell-based
PBMC [4] = assay: Induction of apoptosis in human PBMC assessed as early apoptotic cells at 25 ug/ml after 24 hrs by propidium iodide staining-based flow cytometric method (reference value: 0.1%); type: cell-based
PBMC [5] = assay: Induction of apoptosis in human PBMC assessed as late apoptotic cells at 25 ug/ml after 24 hrs by propidium iodide staining-based flow cytometric method (reference value: 0.6%); type: cell-based
PBMC [6] = assay: Induction of apoptosis in human PBMC assessed as necrotic cells at 25 ug/ml after 24 hrs by propidium iodide staining-based flow cytometric method (reference value: 1%); type: cell-based
B16-F1 [7] = assay: Induction of apoptosis in mouse B16-F1 cells assessed as early apoptotic cells at 25 ug/ml after 24 hrs by propidium iodide staining-based flow cytometric method (reference value: 0.5%); type: functional
B16-F1 [8] = assay: Induction of apoptosis in mouse B16-F1 cells assessed as late apoptotic cells at 25 ug/ml after 24 hrs by propidium iodide staining-based flow cytometric method (reference value: 0.9%); type: functional
B16-F1 [9] = assay: Induction of apoptosis in mouse B16-F1 cells assessed as necrotic cells at 25 ug/ml after 24 hrs by propidium iodide staining-based flow cytometric method (reference value: 0.4%); type: functional
B16-F1 [10] = assay: Induction of apoptosis in mouse B16-F1 cells assessed as early apoptotic cells at 25 ug/ml after 48 hrs by propidium iodide staining-based flow cytometric method (reference value: 0.2%); type: functional
B16-F1 [11] = assay: Induction of apoptosis in mouse B16-F1 cells assessed as late apoptotic cells at 25 ug/ml after 48 hrs by propidium iodide staining-based flow cytometric method (reference value: 0.5%); type: functional
B16-F1 [12] = assay: Induction of apoptosis in mouse B16-F1 cells assessed as necrotic cells at 25 ug/ml after 48 hrs by propidium iodide staining-based flow cytometric method (reference value: 1%); type: functional
B16-F1 [13] = assay: Induction of apoptosis in mouse B16-F1 cells assessed as early apoptotic cells at 25 ug/ml after 72 hrs by propidium iodide staining-based flow cytometric method (reference value: 0.4%); type: functional
B16-F1 [14] = assay: Induction of apoptosis in mouse B16-F1 cells assessed as late apoptotic cells at 25 ug/ml after 72 hrs by propidium iodide staining-based flow cytometric method (reference value: 1.4%); type: functional

| SMILES | IC50 (HCT-116) [µM] | IC50 (HeLa) [µM] | IC50 (MCF7) [µM] | IC50 (SK-BR-3) [µM] | IC50 (HL-60) [µM] | IC50 (K562) [µM] | IC50 (B16-F1 [2]) [µM] | IC50 [1] [µM] | Activity (PBMC [3]) [%] | Activity (PBMC [4]) [%] | Activity (PBMC [5]) [%] | Activity (PBMC [6]) [%] | Activity (B16-F1 [7]) [%] | Activity (B16-F1 [8]) [%] | Activity (B16-F1 [9]) [%] | Activity (B16-F1 [10]) [%] | Activity (B16-F1 [11]) [%] | Activity (B16-F1 [12]) [%] | Activity (B16-F1 [13]) [%] | Activity (B16-F1 [14]) [%] |
| --- | --- | --- | --- | --- | --- | --- | --- | --- | --- | --- | --- | --- | --- | --- | --- | --- | --- | --- | --- | --- |
| C/C=C1/[C@H](O[C@@H]2O[C@H](COC(C)=O)[C@@H](OC(C)=O)[C@H](OC(C)=O)[C@H]2OC(C)=O)OC=C(C(=O)OC)[C@H]1CC(=O)OCCCCCCCCCCCCCCCC | 21 | 17 | 9.66 | 3.81 | 8 | 7 | 34 | 27 | – | – | – | – | – | – | – | – | – | – | – | – |
| C/C=C1/[C@H](O[C@@H]2O[C@H](CO)[C@@H](O)[C@H](O)[C@H]2O)OC=C(C(=O)O)[C@H]1CC(=O)O | > 50 | > 50 | > 50 | > 50 | > 50 | > 50 | > 50 | > 50 | – | – | – | – | – | – | – | – | – | – | – | – |
| C/C=C1/[C@H](O[C@@H]2O[C@H](CO)[C@@H](O)[C@H](O)[C@H]2O)OC=C(C(=O)OC)[C@H]1CC(=O)OCCc1ccccc1 (stereo in doubt) | 25.3 | 18.5 | 19.3 | 11 | 10.3 | 20 | 41 | 28 | – | – | – | – | – | – | – | – | – | – | – | – |
| C/C=C1/[C@H](O[C@@H]2O[C@H](COC(C)=O)[C@@H](OC(C)=O)[C@H](OC(C)=O)[C@H]2OC(C)=O)OC=C(C(=O)OC)[C@H]1CC(=O)OCCc1ccccc1 (stereo in doubt) | 26 | 21 | 18.7 | 11.5 | 10 | 16 | 43 | 29.3 | – | – | – | – | – | – | – | – | – | – | – | – |
| COc1cccc2c1C(=O)c1c(O)c3c(c(O)c1C2=O)C[C@@](O)(C(=O)CO)C[C@@H]3O[C@H]1C[C@H](N)[C@H](O)[C@H](C)O1 [DOXORUBICIN] | – | 0.221 | – | 0.202 | 0.017 | 0.018 | 0.23 | 0.217 | – | 0 | 4.6 | 46.2 | 23.4 | 1.5 | 1.1 | 57.5 | 2 | 0.9 | 71.5 | 8.1 |

More lines, main results first:

| IC50 (HCT-116) [µM] | IC50 (HeLa) [µM] | IC50 (MCF7) [µM] | IC50 (SK-BR-3) [µM] | IC50 (HL-60) [µM] | IC50 (K562) [µM] | IC50 (B16-F1 [2]) [µM] | SMILES | IC50 [1] [µM] | Activity (PBMC [3]) [%] | Activity (PBMC [4]) [%] | Activity (PBMC [5]) [%] | Activity (PBMC [6]) [%] | Activity (B16-F1 [7]) [%] | Activity (B16-F1 [8]) [%] | Activity (B16-F1 [9]) [%] | Activity (B16-F1 [10]) [%] | Activity (B16-F1 [11]) [%] | Activity (B16-F1 [12]) [%] | Activity (B16-F1 [13]) [%] | Activity (B16-F1 [14]) [%] |
| --- | --- | --- | --- | --- | --- | --- | --- | --- | --- | --- | --- | --- | --- | --- | --- | --- | --- | --- | --- | --- |
| 25.7 | 17.5 | 15 | 6.6 | 10.7 | 8.5 | 44 | C/C=C1/[C@H](O[C@@H]2O[C@H](COC(C)=O)[C@@H](OC(C)=O)[C@H](OC(C)=O)[C@H]2OC(C)=O)OC=C(C(=O)OC)[C@H]1CC(=O)OCCC (stereo in doubt) | 29 | – | – | – | – | – | – | – | – | – | – | – | – |
| 13.7 | 5.6 | 5 | 2 | 0.48 | 0.85 | 5.04 | C/C=C1/[C@H](O[C@@H]2O[C@H](CO)[C@@H](O)[C@H](O)[C@H]2O)OC=C(C(=O)OC)[C@H]1CC(=O)OCCC1CCCCC1 (stereo in doubt) | 9.33 | > 30 | – | – | – | – | – | – | – | – | – | – | – |
| 26.7 | 19.5 | 21.3 | 9.02 | 9.83 | 18 | 39.1 | C/C=C1/[C@H](O[C@@H]2O[C@H](CO)[C@@H](O)[C@H](O)[C@H]2O)OC=C(C(=O)OC)[C@H]1CC(=O)OCCC(C)C (stereo in doubt) | 27.7 | – | – | – | – | – | – | – | – | – | – | – | – |
